Drawing on ChEMBL document CHEMBL2034835, “A solvent free, four-component synthesis and 1,3-dipolar cycloaddition of 4(H)-pyrans with nitrile oxides: synthesis and discovery of antimycobacterial activity of enantiomerically pure 1,2,4-oxadiazoles” (2012), this text covers Ratio and MIC for 23 compounds.

≈ marks a conversion by molar mass, not a printed value.

One test has as its system Mycobacterium tuberculosis. The experiment in a line: Ratio of ciprofloxacin MIC to compound MIC for Mycobacterium tuberculosis H37Rv. It is filed as functional.
Details: not given
As for `C[C@H](c1ccccc1)N1CC2=C(OC(N)=C(c3nc(-c4ccc(Cl)cc4)no3)C2c2ccc(Cl)cc2Cl)/C(=C/c2ccc(Cl)cc2Cl)C1` (stereo in doubt; 10h), the Ratio is reported as 67.3.

Another test relates to Mycobacterium tuberculosis. Kind of test: Ratio of ethambutol MIC to compound MIC for Mycobacterium tuberculosis H37Rv. It is filed as functional.
Details: not given
With `C[C@H](c1ccccc1)N1CC2=C(OC(N)=C(c3nc(-c4ccc(Cl)cc4)no3)C2c2ccc(Cl)cc2Cl)/C(=C/c2ccc(Cl)cc2Cl)C1` (stereo in doubt; 10h), the Ratio worked out at 109.

In a further test the test system is Mycobacterium tuberculosis. Kind of test: Ratio of rifampicin MIC to compound MIC for Mycobacterium tuberculosis H37Rv. It is filed as functional.
Details: not given
With `C[C@H](c1ccccc1)N1CC2=C(OC(N)=C(c3nc(-c4ccc(Cl)cc4)no3)C2c2ccc(Cl)cc2Cl)/C(=C/c2ccc(Cl)cc2Cl)C1` (stereo in doubt; 10h), the Ratio is reported as 1.7.

Another test has as its system Mycobacterium tuberculosis. The experiment in a line: Ratio of isoniazid MIC to compound MIC for Mycobacterium tuberculosis H37Rv. In kind it is functional.
Details: not given
Take `C[C@H](c1ccccc1)N1CC2=C(OC(N)=C(c3nc(-c4ccc(Cl)cc4)no3)C2c2ccc(Cl)cc2Cl)/C(=C/c2ccc(Cl)cc2Cl)C1` (stereo in doubt; 10h): the Ratio is on record as 5.1.

Another test relates to Mycobacterium tuberculosis. Kind of test: Antitubercular activity against Mycobacterium tuberculosis H37Rv after 28 days by agar dilution method. In kind it is functional.
Details: not given
The gist of the method:
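Agar dilution, following NCCLS guidance, on Middlebrook 7H11 with OADC supplement containing ten-fold serial dilutions of drug. H37Rv inoculum was taken from fresh 7H11/OADC slants, adjusted to 1 mg/mL wet weight in 0.05% Tween 80 saline and diluted 10^-2 to about 10^7 cfu/mL. 5 µL was spotted per tube and incubated at 37 °C for 28 days. MIC is the lowest concentration giving complete growth inhibition.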
On the technique in general: In agar dilution the substance is mixed into plates at graded concentrations.
As a reminder, the MIC is the smallest concentration in the dilution series that meets the test's criterion for growth inhibition. Consider `C[C@H](c1ccccc1)N1CC2=C(OC(N)=C(c3nc(-c4ccccc4)no3)C2c2ccccc2)/C(=C/c2ccccc2)C1` (stereo in doubt; 9a), for which the MIC was 11.07 µM (≈ 6.25 µg/mL).

For `C[C@H](c1ccccc1)N1CC2=C(OC(N)=C(c3nc(-c4ccc(Cl)cc4)no3)C2c2ccccc2)/C(=C/c2ccccc2)C1` (stereo in doubt; 9b), the MIC was found to be 5.22 µM (≈ 3.13 µg/mL).

The compound `Cc1ccc(/C=C2\CN([C@H](C)c3ccccc3)CC3=C2OC(N)=C(c2nc(-c4ccc(Cl)cc4)no2)C3c2ccc(C)cc2)cc1` (stereo in doubt; 9d) displayed an MIC of 2.49 µM (≈ 1.56 µg/mL).

`C[C@H](c1ccccc1)N1CC2=C(OC(N)=C(c3nc(-c4ccc(Cl)cc4)no3)C2c2ccccc2Cl)/C(=C/c2ccccc2Cl)C1` (stereo in doubt; 9f): the MIC was found to be 0.6 µM (≈ 0.401 µg/mL).

Turning to `C[C@H](c1ccccc1)N1CC2=C(OC(N)=C(c3nc(-c4ccc(Cl)cc4)no3)C2c2ccc(Cl)cc2Cl)/C(=C/c2ccc(Cl)cc2Cl)C1` (stereo in doubt; 9h), the MIC is 0.27 µM (≈ 0.199 µg/mL).

In turn, `C[C@H](c1ccccc1)N1CC2=C(OC(N)=C(c3nc(-c4ccccc4)no3)C2c2cccc3ccccc23)/C(=C/c2cccc3ccccc23)C1` (stereo in doubt; 9i) registered an MIC of 18.8 µM (≈ 12.5 µg/mL).

In the case of `C[C@H](c1ccccc1)N1CC2=C(OC(N)=C(c3nc(-c4ccccc4)no3)C2c2ccccc2)/C(=C/c2ccccc2)C1` (stereo in doubt; 10a), the MIC was determined as 2.76 µM (≈ 1.56 µg/mL).

In the case of `C[C@H](c1ccccc1)N1CC2=C(OC(N)=C(c3nc(-c4ccc(Cl)cc4)no3)C2c2ccccc2)/C(=C/c2ccccc2)C1` (stereo in doubt; 10b), the MIC amounted to 2.6 µM (≈ 1.56 µg/mL).

In turn, `Cc1ccc(/C=C2\CN([C@H](C)c3ccccc3)CC3=C2OC(N)=C(c2nc(-c4ccccc4)no2)C3c2ccc(C)cc2)cc1` (stereo in doubt; 10c) registered a minimum inhibitory concentration (MIC) of 5.28 µM (≈ 3.13 µg/mL).

`Cc1ccc(/C=C2\CN([C@H](C)c3ccccc3)CC3=C2OC(N)=C(c2nc(-c4ccc(Cl)cc4)no2)C3c2ccc(C)cc2)cc1` (stereo in doubt; 10d) came in with a minimum inhibitory concentration (MIC) of 0.64 µM (≈ 0.401 µg/mL).

In turn, `C[C@H](c1ccccc1)N1CC2=C(OC(N)=C(c3nc(-c4ccccc4)no3)C2c2ccccc2Cl)/C(=C/c2ccccc2Cl)C1` (stereo in doubt; 10e) returned an MIC of 0.63 µM (≈ 0.399 µg/mL).

As to `C[C@H](c1ccccc1)N1CC2=C(OC(N)=C(c3nc(-c4ccc(Cl)cc4)no3)C2c2ccccc2Cl)/C(=C/c2ccccc2Cl)C1` (stereo in doubt; 10f), the minimal inhibitory concentration (MIC) worked out at 0.15 µM (≈ 0.1 µg/mL).

`C[C@H](c1ccccc1)N1CC2=C(OC(N)=C(c3nc(-c4ccccc4)no3)C2c2ccc(Cl)cc2Cl)/C(=C/c2ccc(Cl)cc2Cl)C1` (stereo in doubt; 10g): the MIC was found to be 0.57 µM (≈ 0.4 µg/mL).

The compound `C[C@H](c1ccccc1)N1CC2=C(OC(N)=C(c3nc(-c4ccc(Cl)cc4)no3)C2c2ccc(Cl)cc2Cl)/C(=C/c2ccc(Cl)cc2Cl)C1` (stereo in doubt; 10h) had an MIC of 0.07 µM (≈ 0.0516 µg/mL).

Take `C[C@H](c1ccccc1)N1CC2=C(OC(N)=C(c3nc(-c4ccccc4)no3)C2c2cccc3ccccc23)/C(=C/c2cccc3ccccc23)C1` (stereo in doubt; 10i): the MIC worked out at 4.71 µM (≈ 3.13 µg/mL).

Consider `C[C@H](c1ccccc1)N1CC2=C(OC(N)=C(c3nc(-c4ccc(Cl)cc4)no3)C2c2cccc3ccccc23)/C(=C/c2cccc3ccccc23)C1` (stereo in doubt; 10j), for which the MIC was found to be 4.48 µM (≈ 3.13 µg/mL).

The test is the same for the next values; noted with them: Mycobacterium tuberculosis, H37Rv, 672 h; read-out: MIC.
With `Cc1ccc(/C=C2\CN([C@H](C)c3ccccc3)CC3=C2OC(N)=C(c2nc(-c4ccccc4)no2)C3c2ccc(C)cc2)cc1` (stereo in doubt; 9c), the minimum inhibitory concentration (MIC) was determined as 10.5 µM (≈ 6.25 µg/mL).

For `C[C@H](c1ccccc1)N1CC2=C(OC(N)=C(c3nc(-c4ccccc4)no3)C2c2ccccc2Cl)/C(=C/c2ccccc2Cl)C1` (stereo in doubt; 9e), the MIC was 1.23 µM (≈ 0.779 µg/mL).

As to `C[C@H](c1ccccc1)N1CC2=C(OC(N)=C(c3nc(-c4ccccc4)no3)C2c2ccc(Cl)cc2Cl)/C(=C/c2ccc(Cl)cc2Cl)C1` (stereo in doubt; 9g), the MIC came out at 1.11 µM (≈ 0.78 µg/mL).

On to `C[C@H](c1ccccc1)N1CC2=C(OC(N)=C(c3nc(-c4ccc(Cl)cc4)no3)C2c2cccc3ccccc23)/C(=C/c2cccc3ccccc23)C1` (stereo in doubt; 9j), for which the minimal inhibitory concentration (MIC) worked out at 8.94 µM (≈ 6.25 µg/mL).

As for `CC[C@@H](CO)NCCN[C@@H](CC)CO` [ETHAMBUTOL], the MIC came to 7.64 µM (≈ 1.56 µg/mL).

Consider `NNC(=O)c1ccncc1` [ISONIAZID], for which the minimal inhibitory concentration (MIC) amounted to 0.36 µM (≈ 0.0494 µg/mL).

In the case of `CO[C@H]1/C=C/O[C@@]2(C)Oc3c(C)c(O)c4c(O)c(c(/C=N/N5CCN(C)CC5)c(O)c4c3C2=O)NC(=O)/C(C)=C\C=C\[C@H](C)[C@H](O)[C@@H](C)[C@@H](O)[C@@H](C)[C@H](OC(C)=O)[C@@H]1C` [RIFAMPIN], the MIC came to 0.12 µM (≈ 0.0988 µg/mL).
